Source: PubChem
Sampled rows, rich in hits. Any-hit rate of the full collection: about 2.3%.
PLC-gamma1 inh – PLC-gamma1 enzyme inhibitors, primary screen, biochemical, fluorescence, purified enzyme. 1-phosphatidylinositol 4,5-bisphosphate phosphodiesterase gamma-1 (Homo sapiens), P19174. fluorogenic substrate. inhibition, % at 12.2 µM. hit rate 0.84% among 370,000. AID 720700, 2013; in the data active = inhibition above about 9.5%
ADAM17 inh – ADAM17 inhibitors, primary screen, biochemical, QFRET | Disintegrin and metalloproteinase domain-containing protein 17 (Homo sapiens), P78536 | recombinant ADAM17, EDANS/DABCYL FRET peptide cleavage | inhibition, % at 6.95 µM | hit rate 0.83% among 370,000;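 active = inhibition above the mean of compounds lying between control limits plus 3 SD, set per campaign, cut at about 8.5% in these data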;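 note: 0% = DMSO-only wells as the low control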
ADAM10 inh – human ADAM10 inhibitors, primary screen, biochemical, QFRET, HTS | AID 720582, 2013 | inhibition, % at 7 µM | recombinant ADAM10, EDANS/DABCYL FRET peptide cleavage, 3 h | Disintegrin and metalloproteinase domain-containing protein 10 (Homo sapiens), O14672 | hit rate 0.62% among 370,000;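 active = inhibition above a per-campaign cutoff equal to the mean of compounds falling between control-based bounds plus 3 SD, cut at about 20% in these data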;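 note: 0% = DMSO wells while the 100% control is not disclosed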
TbMetRS inhib – T. brucei MetRS inhibitors, primary screen, biochemical, luminescence | methionyl-tRNA synthetase (Trypanosoma brucei brucei) | purified T. brucei MetRS, ATP depletion, Kinase-Glo luminescence | inhibition, % at 11.9 µM | hit rate 0.4% among 360,000 | AID 624268, 2012;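 active = inhibition above a per-plate cutoff of the control wells' mean inhibition plus 3 SD, cut at about 5.5% in these data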;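 note: 0% = DMSO wells median and 100% = median of wells with control inhibitor compound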
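Material: T. brucei methionyl-tRNA synthetase, purified; reagent: substrates ATP, L-methionine and bulk Escherichia coli tRNA; dosing: 11.9 µM single point; timing: 15 min plus 2 h at 25 °C; detection: luminescence of leftover ATP; evaluation: % inhibition; control set: DMSO-only wells as low control; replicates: singlicate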
PLC-beta3 inh – human PLC-beta3 inhibitors, primary screen, biochemical, fluorescence. inhibition, % at 12.2 µM. hit rate 0.18% among 370,000. Purified PLC-beta3, fluorogenic substrate;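 note: 0% = median of compound wells on plate and 100% = full blocker control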
PLCgamma1 ctr – PLC-gamma1 enzyme inhibitors, counter-screen for PLC-beta3 inhibitor project, biochemical, fluorescence. shares compounds with PLC-gamma1 inh. hit rate 3.1% among 3,300. purified PLC-gamma1, fluorogenic substrate. AID 743258, 2014. inhibition, % at 12.3 µM; in the data active = inhibition above about 9.5%
PLCbeta3 conf – PLC-beta3 inhibitor confirmation, biochemical, fluorescence, purified enzyme | shares compounds with PLC-gamma1 inh | fluorogenic substrate fluorescence | inhibition, % at 12.3 µM | hit rate 1% among 3,300
* hit, by the source's call; / = no result given. Cut-off read from the data, not from the text of the source, unless noted: active = inhibition above about 11%; inactive = the rest.

SMILES	PLC-gamma1 inh	ADAM17 inh	ADAM10 inh	TbMetRS inhib	PLC-beta3 inh	PLCgamma1 ctr	PLCbeta3 conf
O=C(CCC(=O)N1CCN(c2cccc(Cl)c2)CC1)c1cccs1	-3	-3	-5	0	-7	/	/
Cc1c(Cl)cccc1NC(=O)CC1Oc2ccccc2NC1=O (stereo unspecified)	-2	-9	-1	0	-7	/	/
Cc1ccc(C(=O)N2CCN(S(=O)(=O)c3ccc(C)c([N+](=O)[O-])c3)C2)cc1	10*	4	3	-1	7	-2	-1
CCCN(C(=O)CSCc1ccccc1C)c1c(N)n(Cc2ccccc2)c(=O)[nH]c1=O	-1	-6	-10	0	-8	/	/
CCOC(=O)c1c(S(=O)(=O)NCC(=O)Nc2cccc(C)c2)c(C)n(C)c1C	-1	-1	0	0	-6	/	/
COc1ccc(NC(=O)CC2C(=O)N(C)C(=S)N2Cc2ccc3c(c2)OCO3)cc1 (stereo unspecified)	-1	-2	2	-1	0	/	/
CC(CNC(=O)c1cc(Cl)ccc1[N+](=O)[O-])NC(=O)c1cc(Cl)ccc1[N+](=O)[O-] (stereo unspecified)	11*	4	1	0	4	-3	-1
CCC(=O)Nc1cccc(NC(=S)NC(=O)c2ccccc2C)c1	9.9*	0	-1	-1	3	1	1
c1cc(Nc2ncnc3sccc23)cc(-c2nnc3n2CCCCC3)c1	-4	-4	-14	0	-10	/	/
CC1(NC(=O)Cc2c(F)cccc2Cl)CCS(=O)(=O)C1 (stereo unspecified)	13*	9	4	0	-2	-2	-7
O=Cc1c(Nc2cccc(C(F)(F)F)c2)nc2ccccn2c1=O	-6	-5	-3	0	-8	/	/
CC(=O)c1c(C)n(CC(=O)NCc2ccc3c(c2)OCO3)c2ccccc12	11*	-2	-2	0	-5	-7	-2
COc1cccc(Nc2cc(N3CCOCC3)c3nonc3c2[N+](=O)[O-])c1	10*	2	-2	-1	3	4	-4
CCOC(=O)c1cnc2ccc(Br)cc2c1NCCO	6	0	7	-1	4	/	/
Cc1nn(C)cc1/C=N/NC(=S)Nc1ccc(Cl)cc1Cl	1	3	10	0	-1	/	/
C=CCn1c(CNC(=O)c2ccccc2F)nnc1SCC(=O)NC(C)c1ccccc1 (stereo unspecified)	4	-1	-11	0	-6	/	/
Cc1ccc(C(=O)N2CCN(C(=O)C3CCCO3)CC2)cc1 (stereo unspecified)	-2	-4	-7	0	7	/	/
C[C@H]1C2CC(OC(=O)Nc3cccc(Cl)c3)C(C2)[C@H]2CCCCN21 (stereo partly specified)	0	-7	-5	/	-4	/	/
O=C(O)c1ccccc1NS(=O)(=O)c1ccc(N/N=C/c2cccc(O)c2O)c([N+](=O)[O-])c1	9.6*	8	9	0	1	4	1
O=C(NC1CCCCC1)N1CCCC(c2nc(-c3cccs3)no2)C1 (stereo unspecified)	10*	3	2	-1	10	-7	-1
O=C(Cc1ccc(Cl)cc1)NNC(=O)C(=O)NC1CCCCC1	0	-7	-8	0	4	/	/
CC(C)C[C@H](NC(=O)c1nc[nH]c1C(=O)N[C@@H](CC(C)C)C(=O)OCc1ccccc1)C(=O)OCc1ccccc1	2	2	8	0	4	/	/
Cc1ccc(Cn2cc(COC(=O)Nc3ccc(F)cc3)nn2)cc1	1	2	4	/	0	/	/
CCN(CC)C(=O)C[n+]1cccc(C(N)=O)c1	9.6*	2	8	0	10	-3	-1
O=C(NCc1cccnc1)c1ccc(NC(=O)c2ccc([N+](=O)[O-])cc2)cc1	13*	-2	3	-1	-1	-2	-1
CC(=O)Nc1ccc(NC(=O)c2ccc(N(Cc3ccccc3C)S(C)(=O)=O)cc2)cc1	14*	1	6	-1	0	-2	-1
